# Activity calls are given as the source filed them. No cut-off for these calls is given here.
# Assays:
# [1] = biological target: T1, Broad substrate specificity ATP-binding cassette transporter ABCG2 (Homo sapiens, UniProt Q9UNQ0); assay: Inhibition of ABCG2 overexpressed in human MCF7/Topo cells by flow cytometric-based mitoxantrone efflux assay; type: cell-based
# T1 sequence (Q9UNQ0 whole entry): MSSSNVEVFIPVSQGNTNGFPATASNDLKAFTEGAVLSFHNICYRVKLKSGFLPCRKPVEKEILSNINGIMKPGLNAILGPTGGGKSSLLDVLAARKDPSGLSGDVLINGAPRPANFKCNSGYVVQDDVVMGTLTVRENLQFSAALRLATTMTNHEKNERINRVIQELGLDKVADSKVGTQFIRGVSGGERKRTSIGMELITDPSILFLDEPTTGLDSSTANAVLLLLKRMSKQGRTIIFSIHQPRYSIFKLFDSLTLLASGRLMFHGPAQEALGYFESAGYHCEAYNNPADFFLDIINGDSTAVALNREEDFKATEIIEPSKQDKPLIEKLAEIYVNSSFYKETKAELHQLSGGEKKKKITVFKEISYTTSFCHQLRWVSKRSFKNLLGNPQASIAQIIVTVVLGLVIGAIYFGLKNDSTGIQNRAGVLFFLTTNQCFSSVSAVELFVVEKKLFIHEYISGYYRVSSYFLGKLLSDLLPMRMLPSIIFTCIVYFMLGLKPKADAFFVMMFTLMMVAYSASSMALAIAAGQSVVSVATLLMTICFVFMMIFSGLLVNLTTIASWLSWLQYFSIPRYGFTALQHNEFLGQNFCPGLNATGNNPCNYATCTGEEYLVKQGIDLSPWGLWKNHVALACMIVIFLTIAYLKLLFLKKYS
# How it was run: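 MCF-7/Topo cells, 1 × 10^6/mL, incubated 30 min at 37 °C/5% CO2 with 20 µM mitoxantrone and graded modulator; washed, 1 h efflux in drug-free medium at 37 °C, PBS resuspension, flow cytometry.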
# [2] = biological target: T2, ATP-binding cassette sub-family C member 2 (Homo sapiens, UniProt Q92887); assay: Inhibition of ABCC2 overexpressed in MDCK cells […] up to 50 uM by flow cytometric-based chloromethylfluorescein-diacetate accumulation assay; type: cell-based; details: dog
# T2 sequence (Q92887 whole entry): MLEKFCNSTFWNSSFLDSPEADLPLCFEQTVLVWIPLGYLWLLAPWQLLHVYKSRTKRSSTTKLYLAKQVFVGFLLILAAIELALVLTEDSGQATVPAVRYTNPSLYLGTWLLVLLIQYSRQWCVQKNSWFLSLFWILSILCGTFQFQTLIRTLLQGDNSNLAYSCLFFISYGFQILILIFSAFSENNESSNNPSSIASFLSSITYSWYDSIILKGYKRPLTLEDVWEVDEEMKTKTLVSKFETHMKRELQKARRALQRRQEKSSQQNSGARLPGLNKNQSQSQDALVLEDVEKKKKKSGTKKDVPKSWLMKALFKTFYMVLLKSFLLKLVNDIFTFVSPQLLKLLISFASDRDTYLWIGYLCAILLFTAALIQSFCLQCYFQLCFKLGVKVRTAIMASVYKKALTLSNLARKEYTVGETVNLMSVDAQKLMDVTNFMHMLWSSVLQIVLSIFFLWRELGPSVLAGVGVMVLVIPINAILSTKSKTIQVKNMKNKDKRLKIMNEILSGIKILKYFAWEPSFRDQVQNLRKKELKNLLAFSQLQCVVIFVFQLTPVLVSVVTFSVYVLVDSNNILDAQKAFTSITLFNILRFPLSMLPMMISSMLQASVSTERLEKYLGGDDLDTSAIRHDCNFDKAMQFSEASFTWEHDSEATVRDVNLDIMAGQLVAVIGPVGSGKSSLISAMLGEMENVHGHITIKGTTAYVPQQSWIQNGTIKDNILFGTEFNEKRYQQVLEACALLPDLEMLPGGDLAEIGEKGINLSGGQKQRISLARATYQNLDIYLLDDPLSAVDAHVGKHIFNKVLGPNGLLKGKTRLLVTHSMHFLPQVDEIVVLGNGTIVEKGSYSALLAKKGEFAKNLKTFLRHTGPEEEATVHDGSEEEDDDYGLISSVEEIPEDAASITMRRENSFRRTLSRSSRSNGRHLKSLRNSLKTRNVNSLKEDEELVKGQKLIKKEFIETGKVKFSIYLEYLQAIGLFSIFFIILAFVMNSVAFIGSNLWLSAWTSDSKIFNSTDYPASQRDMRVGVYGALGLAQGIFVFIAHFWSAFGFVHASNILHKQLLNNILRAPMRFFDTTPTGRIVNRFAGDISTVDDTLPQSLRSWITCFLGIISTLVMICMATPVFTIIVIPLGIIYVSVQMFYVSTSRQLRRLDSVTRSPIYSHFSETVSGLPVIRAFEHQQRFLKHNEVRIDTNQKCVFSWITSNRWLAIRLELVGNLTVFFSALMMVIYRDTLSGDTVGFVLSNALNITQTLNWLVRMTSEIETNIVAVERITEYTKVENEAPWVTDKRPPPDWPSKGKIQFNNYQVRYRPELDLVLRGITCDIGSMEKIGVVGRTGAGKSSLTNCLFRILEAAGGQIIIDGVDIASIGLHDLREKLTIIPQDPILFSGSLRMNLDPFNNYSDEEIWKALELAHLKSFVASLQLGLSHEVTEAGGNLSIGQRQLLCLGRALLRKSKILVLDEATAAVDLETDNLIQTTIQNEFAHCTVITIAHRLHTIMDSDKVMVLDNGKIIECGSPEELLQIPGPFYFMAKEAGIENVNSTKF
# [3] = biological target: T3, ATP-dependent translocase ABCB1 (Homo sapiens, UniProt P08183); assay: Inhibition of ABCB1 overexpressed in human KBv1 cells by flow cytometric-based calcein-AM efflux assay; type: cell-based
# T3 sequence (P08183 whole entry): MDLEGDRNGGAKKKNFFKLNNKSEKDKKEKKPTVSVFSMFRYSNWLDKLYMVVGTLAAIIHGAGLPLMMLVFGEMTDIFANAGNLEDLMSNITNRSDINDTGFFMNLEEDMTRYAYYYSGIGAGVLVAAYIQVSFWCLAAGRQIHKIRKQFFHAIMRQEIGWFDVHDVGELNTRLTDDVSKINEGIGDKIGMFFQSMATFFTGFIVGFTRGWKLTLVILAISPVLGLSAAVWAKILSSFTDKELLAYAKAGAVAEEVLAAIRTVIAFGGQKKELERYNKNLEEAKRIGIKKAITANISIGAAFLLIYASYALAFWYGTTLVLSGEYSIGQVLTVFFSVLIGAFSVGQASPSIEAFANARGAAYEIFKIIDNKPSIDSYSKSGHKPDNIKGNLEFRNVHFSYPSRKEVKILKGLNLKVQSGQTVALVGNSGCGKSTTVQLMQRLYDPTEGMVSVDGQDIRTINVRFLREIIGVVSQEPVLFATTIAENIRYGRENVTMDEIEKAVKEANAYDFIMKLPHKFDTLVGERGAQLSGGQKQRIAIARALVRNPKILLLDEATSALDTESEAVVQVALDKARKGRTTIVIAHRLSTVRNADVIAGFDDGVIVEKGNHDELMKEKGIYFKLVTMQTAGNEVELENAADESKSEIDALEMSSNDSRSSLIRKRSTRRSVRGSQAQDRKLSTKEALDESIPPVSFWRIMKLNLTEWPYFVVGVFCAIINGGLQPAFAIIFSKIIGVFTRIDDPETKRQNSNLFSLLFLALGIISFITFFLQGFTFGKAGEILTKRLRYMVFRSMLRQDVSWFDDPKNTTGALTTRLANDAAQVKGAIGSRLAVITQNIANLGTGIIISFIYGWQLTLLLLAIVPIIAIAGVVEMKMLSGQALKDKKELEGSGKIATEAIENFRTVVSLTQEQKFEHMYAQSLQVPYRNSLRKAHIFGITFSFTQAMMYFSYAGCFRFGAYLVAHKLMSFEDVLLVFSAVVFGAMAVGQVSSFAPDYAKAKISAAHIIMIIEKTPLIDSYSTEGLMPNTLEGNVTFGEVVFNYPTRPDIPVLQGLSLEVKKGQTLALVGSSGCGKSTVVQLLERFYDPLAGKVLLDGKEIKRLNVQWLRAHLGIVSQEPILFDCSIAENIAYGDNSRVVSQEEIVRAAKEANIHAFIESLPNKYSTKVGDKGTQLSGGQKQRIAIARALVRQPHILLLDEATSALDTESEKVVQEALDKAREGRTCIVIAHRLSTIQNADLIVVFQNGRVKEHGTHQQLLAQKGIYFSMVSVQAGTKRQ
# [4] = biological target: T1, Broad substrate specificity ATP-binding cassette transporter ABCG2; assay: Inhibition of ABCG2 over-expressed in human MCF7/Topo cells at 7 to 10 uM by flow cytometric-based mitoxantrone efflux assay relative to fumitremorgin C; type: cell-based
# How it was run: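 MCF-7/Topo cells, 1 × 10^6/mL, loaded 30 min at 37 °C with 20 µM mitoxantrone plus compound, then 1 h efflux in drug-free medium; flow cytometry. Maximal inhibition = effect at highest tested concentration (7 or 10 µM) relative to 10 µM fumitremorgin C (100%, ice-kept sample); geometric mean fluorescence.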
# [5] = biological target: T2, ATP-binding cassette sub-family C member 2; assay: Inhibition of ABCC2 overexpressed in MDCK cells […] by flow cytometric-based chloromethylfluorescein-diacetate accumulation assay; type: cell-based
# MCF7 [6] = assay: Cytotoxicity against ABCG2 positive topotecan-resistant human MCF7 cells up to 100 nM by chemosensitivity assay
# [7] = Cytotoxicity against ABCG2 negative human U373MG cells by chemosensitivity assay; type: ADME, cell-based; details: u-373mg atcc
# How it was run: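 Proliferating ABCG2/ABCB1-nonexpressing U-373 MG glioblastoma cells (EMEM, 5% FCS, 37 °C, 5% CO2) seeded in 96-well plates, medium replaced after 2-3 days with drug or vehicle (1000-fold feed solutions); 16 wells per concentration. Cells fixed with glutardialdehyde at various times, stained with crystal violet, absorbance 578 nm; corrected T/C and cytocidal effect calculated.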
# [8] = biological target: T3, ATP-dependent translocase ABCB1; assay: (§1) Inhibition of ABCB1 overexpressed in human KBv1 cells at 10 uM by flow cytometric-based calcein-AM efflux assay; type: cell-based; details: kbv1, 10 µM
# How it was run: (§2)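 Done on KBv1 cells (ABCB1-overexpressing KB subclone), maintained in DMEM with 10% FCS and 270 ng/mL vinblastine. Intracellular calcein fluorescence from calcein-AM was measured by flow cytometry in the presence of test compound.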
# MCF7 [9] = assay: Potentiation of ABCG2 positive topotecan-induced cytotoxicity in topotecan-resistant human MCF7 cells at 100 nM by chemosensitivity assay
# ABCB1 [10] = biological target: T4, ABCB1 (Homo sapiens, UniProt P08183); assay: as §1; type: cell-based; details: KBv1 cells overexpressing ABCB1, probe calcein-AM; how it was run: as §2
# T4 sequence (P08183 whole entry): as above
# ABCB1 [11] = biological target: T4, ABCB1; assay: Inhibition of ABCB1 overexpressed in human KBv1 cells at 100 uM by flow cytometric-based calcein-AM efflux assay; type: cell-based; details: KBv1 cells overexpressing ABCB1, probe calcein-AM; how it was run: as §2
# MCF7 [12] = assay: Cytotoxicity against ABCG2 positive topotecan-resistant human MCF7 cells up to 500 uM by chemosensitivity assay; type: functional, cell-based
# How it was run: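 MCF-7/Topo cells (ABCG2-overexpressing, kept in EMEM with 5% FCS and 0.55 µM topotecan) were seeded into 96-well plates and grown 2-3 days. Test compound alone was then given under permanent exposure, against vehicle, with 16 wells per concentration. Cells were fixed with glutardialdehyde at various times and stained with crystal violet. A578 was read and corrected T/C% calculated.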
Structure (SMILES),IC50 [1] [nM],Activity [2],IC50 [3] [nM],inhibition (INH) [4] [%],IC50 [5] [nM],other results
COc1ccc(C(=O)Nc2ccc(CCN3CCc4cc(OC)c(OC)cc4C3)cc2)cc1NC(=O)c1cnc2ccccc2c1,317,Not Active,> 6000,63,–,–
COC(=O)c1ccc(C(=O)Nc2ccc(CCN3CCc4cc(OC)c(OC)cc4C3)cc2)cc1NC(=O)c1cnc(C)cn1,552,–,> 57000,44,> 20000,–
COC(=O)c1ccc(C(=O)Nc2ccc(CCN3CCc4cc(OC)c(OC)cc4C3)cc2)cc1NC(=O)c1cnc2ccccc2n1,183,–,> 34000,55,–,–
COC(=O)c1ccc(C(=O)Nc2ccc(CCN3CCc4cc(OC)c(OC)cc4C3)cc2)cc1NC(=O)c1cnc2ccccc2c1,119,Not Active,9450,41,–,Activity (MCF7 [6]): Active; Activity [7]: Toxic
CN(C)C(=O)CCSC(SCCC(=O)O)c1cccc(/C=C/c2ccc3ccc(Cl)cc3n2)c1 (stereo unspecified) [MK-571],–,–,–,–,> 1000,–
CCCCC/C=C\C\C=C/C=C/C=C/[C@@H](SC[C@@H](NC(=O)CC[C@H](N)C(=O)O)C(=O)NCC(=O)O)[C@@H](O)CCCC(=O)O [LEUKOTRIEN C4],–,–,–,–,< 150,–
COC(=O)c1ccc(C(=O)Nc2ccc(CCN3CCc4cc(OC)c(OC)cc4C3)cc2)cc1NC(=O)c1cccnc1,1020,–,> 14000,47,> 20000,–
COC(=O)c1ccc(C(=O)Nc2ccc(CCN3CCc4cc(OC)c(OC)cc4C3)cc2)cc1NC(=O)c1cnccn1,632,–,> 20000,38,> 50000,–
COc1cc2c(cc1OC)CN(CCc1ccc(NC(=O)c3cccc4c(=O)c5cccc(OC)c5[nH]c34)cc1)CC2,–,Not Active,–,46,–,–
COc1cc2c(cc1OC)CN(CCc1ccc(NC(=O)c3cc(NC(=O)c4cnc5ccccc5c4)c(OC)c(OC)c3)cc1)CC2,858,Not Active,> 17000,36,–,–
COc1cc2c(cc1OC)CN(CCc1ccc(NC(=O)c3ccc(C)c(NC(=O)c4cnc5ccccc5c4)c3)cc1)CC2,1990,–,> 15000,52,> 50000,–
COc1cc2c(cc1OC)CN(CCc1ccc(NC(=O)c3cc(OC)c(OC)cc3NC(=O)c3cnc4ccccc4c3)cc1)CC2,916,Not Active,–,39,–,–
COC(=O)c1ccc(C(=O)Nc2ccc(CCN3CCc4cc(OC)c(OC)cc4C3)cc2)cc1NC(=O)c1ccc2ncccc2c1,179,–,–,25,–,Activity [8]: Not Active
COc1cc(NC(=O)c2cnc3ccccc3c2)cc(C(=O)Nc2ccc(CCN3CCc4cc(OC)c(OC)cc4C3)cc2)c1,977,Not Active,> 15000,43,–,–
COC(=O)c1ccc(C(=O)Nc2ccc(CCN3CCc4cc(OC)c(OC)cc4C3)cc2)cc1NC(=O)c1ccc2ccccc2n1,60,–,> 29000,56,> 20000,Activity (MCF7 [9]): Active
COc1ccc2c3c([nH]c2c1)[C@H](C=C(C)C)N1C(=O)[C@@H]2CCCN2C(=O)[C@@H]1C3 [FUMITREMORGIN],> 11000,Not Active,–,100,–,inhibition at 10 µM (ABCB1 [10]): 0.8%; inhibition at 100 µM (ABCB1 [11]): 22%
COc1ccc2c3c([nH]c2c1)[C@H](CC(C)C)N1C(=O)[C@H](CCC(=O)OC(C)(C)C)NC(=O)[C@@H]1C3,–,–,–,–,> 50000,inhibition at 10 µM (ABCB1 [10]): 1.6%; Activity (MCF7 [9]): Active; Activity (MCF7 [12]): Active

# Reference: ChEMBL document CHEMBL1140935, “Potent and selective inhibitors of breast cancer resistance protein (ABCG2) derived from the p-glycoprotein (ABCB1) modulator tariquidar” (J Med Chem, 2009)
